Results reported in the array DNA melting data of Ke et al. (doi:10.1101/2024.01.08.574731).

Legend:
[1] = folding enthalpy; higher = less favourable; fluorescence melt of hairpins on a sequencing array, two-state fit; conditions: sodium 0.088 M
Procedure, shortened: (§1)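 Folding enthalpy and melting temperature come from bootstrapped two-state fits to Cy3 fluorescence of library hairpins carrying annealed Cy3 and quencher oligos on a sequenced MiSeq flow cell. Imaging was done in 50 mM Na-HEPES pH 8.0, 25 mM NaCl, stepping by 2.5 °C up to 60 °C, and signals were normalised to pre-quench Cy3 and to control constructs. Results of four replicates were combined by inverse variance, and fitted temperatures were raised by 9.35 °C to match UV melts.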

[2] = melting temperature; fluorescence melt of hairpins on a sequencing array, two-state fit, raised by 9.35 °C to match UV melts; conditions: sodium 0.088 M
Procedure, shortened: as §1

Sequence | folding enthalpy [1] [kcal/mol] | Tm [2] [°C]
GGGTTCCGAAAGGAGCCC (((.(((....))).))) | -39.8 | 67.1
GGGTTCGAAAGAAACCCC ((((((....)))..))) | -18.5 | 52.5
GGGTTCGAAAGAAGTCCC ((((((....)))..))) | -20.2 | 32.7
GGGTTCGAAAGAATACCC ((((((....)))..))) | -24.9 | 40.5
GGGTTCGAAAGAATCCC ((((((....))).))) | -29 | 52
GGGTTCGGAAACGAGCCC (((.(((....))).))) | -57.9 | 58.1
GGGTTCGGAAACGGACCC ((((.((....)).)))) | -46.2 | 59.6
GGGTTGGAAACAACCC ((((((....)))))) | -38.2 | 64.7
GGGTTGGGAAACCAACCC (((((((....))))))) | -32.3 | 69.3
GGGTTGGGAAACTAGCCC (((.(.(....).).))) | -21.4 | 42
GGGTTGGGAAACTGACCC ((((..(....)..)))) | -26.5 | 45.1
GGGTTTCGAAAGAATCCC (((.(((....))).))) | -36.6 | 50.1
GGGTTTGAAAAAACCC ((((((....)))))) | -40 | 58.4
GGGTTTGGAAACAAACTC (.(((((....))))).) | -29.8 | 46.6
GGTAAAGAAATTTACC ((((((....)))))) | -26 | 40.1
GGTAAAGGAAACTTTGCC ((.((((....)))).)) | -28.6 | 42.6
GGTAACCCGAAAGGGACC (((..(((....)))))) | -14.9 | 36.5
GGTAACCGAAAGGTCACC (((.(((....))).))) | -25 | 48.2
GGTAACGAAAGTTAACC ((((((....))).))) | -18.2 | 45.3
GGTAACGAAAGTTCACC ((((((....))).))) | -21.2 | 38.3
GGTAACGAAAGTTTAACC ((((((....)))..))) | -15.7 | 33.8
GGTAACGGAAACGTTACC (((((((....))))))) | -45.6 | 63.2
GGTAAGCCGAAAGGCACC (((..(((....)))))) | -15.4 | 42

Sequence | folding enthalpy [1] [kcal/mol] | Tm [2] [°C]
GGTAATCGAAAGATCACC (((.(((....))).))) | -25.6 | 39.2
GGTACACGAAAGTGCACC (((.(((....))).))) | -33.9 | 52.3
GGTACAGGAAACTGTGCC ((.((((....)))).)) | -31.8 | 52.6
GGTACATCGAAAGATACC (((..(((....)))))) | -11.5 | 29.7
GGTACCCGAAAGGGCACC (((.(((....))).))) | -32.3 | 55.6
GGTACCGAAAGGTAACC ((((((....))).))) | -26.9 | 53.4
GGTACCGAAAGGTATACC ((((((....)))..))) | -15.3 | 41.4
GGTACCGAAAGGTCAACC ((((((....)))..))) | -15.3 | 34.5
GGTACCGAAAGGTTACC ((((((....))).))) | -26.4 | 50
GGTACCGAAAGGTTTACC ((((((....)))..))) | -13.8 | 37.1
GGTACCGGAAACAGTACC (((((.(....).))))) | -31.1 | 39.9
GGTACCGGAAACGGTGCC ((.((((....)))).)) | -38.3 | 60.6
GGTACGCGAAAGCGACC (((.(((....)))))) | -14.9 | 54.8
GGTACGGGAAACCACACC (((..((....))..))) | -16.2 | 33
GGTACGGGAAACCGTGCC ((.((((....)))).)) | -40.9 | 59.7
GGTACGGGAAACCGTGTC (..((((....))))..) | -14.1 | 35.3
GGTACTCGAAAGAGCACC (((.(((....))).))) | -34.8 | 50.5
GGTACTCGAAAGAGGACC (((.(((....))).))) | -42.7 | 61.5
GGTACTGAAAAGTACC ((((((....)))))) | -39.5 | 57.4
GGTAGAACGAAAGTTACC (((..(((....)))))) | -17 | 35
GGTAGAGGAAACCCTACC (((((.(....).))))) | -33.4 | 38.2
GGTAGAGGAAACTCTATC (.(((((....))))).) | -26.9 | 37.1
